The source made the active and inactive calls. The calls are words filed in the database; no cut-off is given here.
Assays:
Rattus norvegicus [1] = test: Antihyperglycemic activity in fasted hyperglycemic Wistar rat assessed as serum glucose level at 10 mg/kg, po measured 15 mins post dose by oral glucose tolerance test (reference value: 177.46 +/- 5.95 mg/dL); assay type: functional
Summary of the method: (§1)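 Rats fasted at least 16 h (water free) were given glucose 4 g/kg by oral gavage; test compounds 10 mg/kg were gavaged in 0.3% Tween 80. Tail-vein blood was taken before dosing and at 15, 30, 60 and 180 min, then centrifuged. Serum glucose was measured by the glucose oxidase method. Six determinations per group, mean ± S.E.M.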

Rattus norvegicus [2] = test: Antihyperglycemic activity in fasted hyperglycemic Wistar rat assessed as serum glucose level at 10 mg/kg, po measured 30 mins post dose by oral glucose tolerance test (reference value: 190.15 +/- 1.77 mg/dL); assay type: functional; summary of the method: as §1
Rattus norvegicus [3] = test: Antihyperglycemic activity in fasted hyperglycemic Wistar rat assessed as serum glucose level at 10 mg/kg, po measured 60 mins post dose by oral glucose tolerance test (reference value: 182.55 +/- 6.95 mg/dL); assay type: functional; summary of the method: as §1
Rattus norvegicus [4] = test: Antihyperglycemic activity in fasted hyperglycemic Wistar rat assessed as serum glucose level at 10 mg/kg, po measured 180 mins post dose by oral glucose tolerance test (reference value: 141.15 +/- 4.47 mg/dL); assay type: functional; summary of the method: as §1
Rattus norvegicus [5] = test: Insulin secretagogue activity in fasted hyperglycemic Wistar rat assessed as insulin level at 10 mg/kg, po measured 15 mins post dose by ELISA method (reference value: 2.84 +/- 0.002 ng/mL); assay type: functional
Rattus norvegicus [6] = test: Insulin secretagogue activity in fasted hyperglycemic Wistar rat assessed as insulin level at 10 mg/kg, po measured 30 mins post dose by ELISA method (reference value: 0.75 +/- 0.007 ng/mL); assay type: functional
Rattus norvegicus [7] = test: Insulin secretagogue activity in fasted hyperglycemic Wistar rat assessed as insulin level at 10 mg/kg, po measured 60 mins post dose by ELISA method (reference value: 0.59 +/- 0.004 ng/mL); assay type: functional
Rattus norvegicus [8] = test: Insulin secretagogue activity in fasted hyperglycemic Wistar rat assessed as insulinogenic index ratio at 10 mg/kg, po by ELISA method (reference value: 0.66 ng/mg); assay type: functional
Summary of the method: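 Serum insulin (ELISA) and glucose (glucose oxidase) were sampled from 0 to 60 min after oral glucose 4 g/kg plus compound 10 mg/kg gavage in fasted rats. Incremental areas under the curves were computed. Insulinogenic index = AUC insulin / AUC glucose over 0–60 min.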

Rattus norvegicus [9] = test: Effect on glycogen content in skeletal muscle of fasted hyperglycemic Wistar rat assessed per gram of tissue at 10 mg/kg, po measured 3 hrs post dose (reference value: 8.6 +/- 1 mg/g of tissue); assay type: functional
Rattus norvegicus [10] = test: Effect on glycogen content in liver of fasted hyperglycemic Wistar rat assessed per gram of tissue at 10 mg/kg, po measured 3 hrs post dose (reference value: 14.6 +/- 1.27 mg/g of tissue); assay type: functional
Rattus norvegicus [11] = test: Toxicity in fasted hyperglycemic Wistar rat assessed as LDH level at 10 mg/kg, po by spectrophotometry based LDH release assay (reference value: 75.63 +/- 7.08 IU/L); assay type: organism-based; design: dose 10 mg/kg, route oral; settings: in vivo
[12] = Effect on glucose uptake in Wistar rat soleus muscle assessed per mg of protein at 1 uM by liquid scintillation counting based [14C]-2-deoxy-D-glucose uptake assay (reference value: 0.16 +/- 0.03 nmol glucose/mg protein); assay type: functional
[13] = Effect on glucose uptake in Wistar rat soleus muscle assessed per mg of protein at 10 uM by liquid scintillation counting based [14C]-2-deoxy-D-glucose uptake assay (reference value: 0.16 +/- 0.03 nmol glucose/mg protein); assay type: functional
Soleus muscle [14] = test: Stimulation of glucose uptake in Wistar rat soleus muscle assessed as glucose level per mg of protein at 100 uM by liquid scintillation counting based [14C]-2-deoxy-D-glucose uptake assay (reference value: 0.16 +/- 0.03 nmol glucose/mg protein); assay type: functional
Soleus muscle [15] = test: Stimulation of glucose uptake in Wistar rat soleus muscle at 10 uM in presence of 100 nM PI-3K inhibitor wortmannin by liquid scintillation counting based [14C]-2-deoxy-D-glucose uptake assay; assay type: functional, tissue-based
Summary of the method: (§2)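 Rat soleus in Krebs-Ringer bicarbonate (37 °C, O2/CO2 95:5, pH 7.4). Inhibitor or modulator (wortmannin 100 nM, H89, PMA 100 nM or cycloheximide) was present through a 30 min preincubation and a 60 min incubation, with or without compound. 14C-2-deoxy-D-glucose was added during incubation only. Uptake by scintillation counting normalised to Lowry protein; n=4 of 3 independent experiments.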

Soleus muscle [16] = test: Stimulation of glucose uptake in Wistar rat soleus muscle at 10 uM in presence of 10 uM PKA inhibitor H89 by liquid scintillation counting based [14C]-2-deoxy-D-glucose uptake assay; assay type: functional, tissue-based; summary of the method: as §2
Soleus muscle [17] = test: Stimulation of glucose uptake in Wistar rat soleus muscle at 10 uM in presence of 100 nM PMA by liquid scintillation counting based [14C]-2-deoxy-D-glucose uptake assay; assay type: functional, tissue-based; summary of the method: as §2
Soleus muscle [18] = test: Stimulation of glucose uptake in Wistar rat soleus muscle at 10 uM in presence of 350 uM cycloheximide by liquid scintillation counting based [14C]-2-deoxy-D-glucose uptake assay; assay type: functional, tissue-based; summary of the method: as §2
Soleus muscle [19] = test: Stimulation of protein synthesis in Wistar rat soleus muscle at 10 uM by liquid scintillation counting based 1-[U-14C]leucine incorporation assay; assay type: functional, tissue-based
Summary of the method: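 Soleus muscles from fasted rats were preincubated 30 min in Krebs-Ringer bicarbonate (O2/CO2 95:5, pH 7.4), then incubated 60 min with compound and L-[U-14C]leucine. The reaction was stopped with cold TCA (7% final). Incorporation was expressed as cpm/mg protein (Lowry); n=4 of 3 independent experiments.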

Soleus muscle [20] = test: Increase in GLUT4 expression in Wistar rat soleus muscle at 20 uM after 60 mins by polyacrylamide gel electrophoresis and immunoblotting analysis; assay type: functional, tissue-based
Soleus muscle [21] = test: Increase in GLUT4 expression in Wistar rat soleus muscle at 20 uM after 60 mins in presence of 350 uM cycloheximide by polyacrylamide gel electrophoresis and immunoblotting analysis; assay type: functional, tissue-based
Soleus muscle [22] = test: Increase in GLUT4 expression in Wistar rat soleus muscle membranes at 10 uM after 60 mins by immunofluorescence analysis; assay type: functional, cell membranes
Summary of the method: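 Soleus was taken after 60 min in vitro incubation, or 180 min after oral gavage at 10 mg/kg. Tissue was fixed in 4% paraformaldehyde, paraffin-embedded and cut at 5 µm, with citrate antigen retrieval. Sections were stained with mouse anti-GLUT4 (1:500, overnight) then Cy3 anti-mouse, with DAPI counterstain. GLUT4 distribution was assessed qualitatively.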

Rattus norvegicus [23] = test: Increase in GLUT4 expression in soleus muscle membranes of Wistar rat at 10 mg/kg, po after 180 mins by immunofluorescence analysis; settings: Membrane
[24] = molecular target: ATP-binding cassette sub-family C member 8 (Homo sapiens, UniProt Q09428); test: Binding affinity to SUR1 (unknown origin)
ATP-binding cassette sub-family C member 8, sequence (Q09428 whole entry): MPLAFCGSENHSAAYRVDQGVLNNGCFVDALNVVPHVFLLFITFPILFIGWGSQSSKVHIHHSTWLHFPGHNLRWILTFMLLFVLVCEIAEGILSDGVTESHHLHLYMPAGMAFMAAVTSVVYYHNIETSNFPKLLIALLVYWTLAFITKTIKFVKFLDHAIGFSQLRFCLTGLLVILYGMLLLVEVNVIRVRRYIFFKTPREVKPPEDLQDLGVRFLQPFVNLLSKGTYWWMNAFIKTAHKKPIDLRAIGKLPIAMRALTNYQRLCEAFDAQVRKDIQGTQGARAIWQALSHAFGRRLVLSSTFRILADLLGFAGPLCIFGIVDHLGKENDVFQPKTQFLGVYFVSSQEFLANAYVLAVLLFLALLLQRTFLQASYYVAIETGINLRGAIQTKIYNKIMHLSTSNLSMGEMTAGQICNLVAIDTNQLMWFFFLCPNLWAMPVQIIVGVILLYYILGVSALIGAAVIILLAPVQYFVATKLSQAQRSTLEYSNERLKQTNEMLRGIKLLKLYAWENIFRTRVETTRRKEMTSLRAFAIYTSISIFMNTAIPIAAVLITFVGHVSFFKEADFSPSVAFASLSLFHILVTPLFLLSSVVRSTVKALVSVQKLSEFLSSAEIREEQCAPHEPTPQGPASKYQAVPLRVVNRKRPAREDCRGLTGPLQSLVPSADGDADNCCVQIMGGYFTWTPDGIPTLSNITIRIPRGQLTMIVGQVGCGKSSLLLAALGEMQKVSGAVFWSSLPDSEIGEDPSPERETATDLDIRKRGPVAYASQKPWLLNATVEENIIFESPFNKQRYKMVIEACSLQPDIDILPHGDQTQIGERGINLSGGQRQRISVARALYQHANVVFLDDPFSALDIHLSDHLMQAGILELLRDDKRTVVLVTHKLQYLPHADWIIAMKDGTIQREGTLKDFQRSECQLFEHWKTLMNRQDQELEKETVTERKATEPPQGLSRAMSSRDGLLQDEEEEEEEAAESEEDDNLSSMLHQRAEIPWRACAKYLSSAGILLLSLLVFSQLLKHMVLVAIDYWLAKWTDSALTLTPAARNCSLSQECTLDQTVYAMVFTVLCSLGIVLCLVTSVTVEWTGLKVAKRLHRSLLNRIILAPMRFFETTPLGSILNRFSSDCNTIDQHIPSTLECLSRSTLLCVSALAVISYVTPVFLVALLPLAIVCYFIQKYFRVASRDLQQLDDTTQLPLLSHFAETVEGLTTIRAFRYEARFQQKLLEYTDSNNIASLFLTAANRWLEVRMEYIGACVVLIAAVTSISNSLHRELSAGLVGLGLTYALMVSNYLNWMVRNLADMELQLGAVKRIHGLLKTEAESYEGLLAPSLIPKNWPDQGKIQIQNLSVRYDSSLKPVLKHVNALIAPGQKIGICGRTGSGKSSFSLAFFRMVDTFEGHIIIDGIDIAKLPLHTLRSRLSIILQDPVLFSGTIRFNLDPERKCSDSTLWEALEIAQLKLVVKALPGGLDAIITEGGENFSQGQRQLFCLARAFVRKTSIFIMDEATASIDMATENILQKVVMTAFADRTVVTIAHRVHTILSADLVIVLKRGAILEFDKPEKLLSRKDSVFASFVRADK

Structure (SMILES) | Activity (Rattus norvegicus [1]) [mg/dL] | Activity (Rattus norvegicus [2]) [mg/dL] | Activity (Rattus norvegicus [3]) [mg/dL] | Activity (Rattus norvegicus [4]) [mg/dL] | Activity (Rattus norvegicus [5]) [ng/mL] | Activity (Rattus norvegicus [6]) [ng/mL] | Activity (Rattus norvegicus [7]) [ng/mL] | Ratio (Rattus norvegicus [8]) [ng/mg] | Activity (Rattus norvegicus [9]) [mg] | Activity (Rattus norvegicus [10]) [mg] | Activity (Rattus norvegicus [11]) [IU/L] | also measured
O=S(=O)(NCCc1ccc(S(=O)(=O)NC(=S)Nc2ccccc2)cc1)c1ccccc1 | 146.02 | 151.62 | 158.27 | 134.44 | 0.39 | 0.35 | 0.78 | 0.31 | 6.93 | 10.66 | 68.09 | –
COc1ccc(S(=O)(=O)NCCc2ccc(S(=O)(=O)NC(=O)Nc3cccc4ccccc34)cc2)cc1 | 155.68 | 156.4 | 157.9 | 143.6 | – | – | – | – | – | – | – | –
O=S(=O)(NC(=S)Nc1ccccc1)c1ccc(CCNS(=O)(=O)c2cccc3cccnc23)cc1 | 147.97 | 160.22 | 140.08 | 139.63 | 2.26 | 1.36 | 0.6 | 0.84 | 9.93 | 11.33 | 71.3 | –
COc1ccc(S(=O)(=O)NCCc2ccc(S(=O)(=O)NC(=S)Nc3ccccc3)cc2)cc1 | 150.98 | 144.75 | 154.79 | 124.7 | 2.75 | 0.7 | 0.53 | 0.77 | 7.24 | 104.25 | 108.01 | –
O=S(=O)(NC(=S)Nc1ccccc1)c1ccc(CCNS(=O)(=O)c2cccs2)cc1 | 150.23 | 141.6 | 140.96 | 139.26 | 3.01 | 1.19 | 1.46 | 1.06 | 20.69 | 7.68 | 72.19 | Activity [12]: 0.35 nmol; Activity [13]: 0.3 nmol; Activity (Soleus muscle [14]): 0.32 nmol; Activity (Soleus muscle [15]): inactive; Activity (Soleus muscle [16]): inactive; Activity (Soleus muscle [17]): inactive; Activity (Soleus muscle [18]): inactive; Activity (Soleus muscle [19]): Active; Activity (Soleus muscle [20]): Active; Activity (Soleus muscle [21]): inactive; Activity (Soleus muscle [22]): Active; Activity (Rattus norvegicus [23]): Active
COc1ccc(Cl)cc1C(=O)NCCc1ccc(S(=O)(=O)NC(=O)NC2CCCCC2)cc1 [GLYBURIDE] | 140.49 | 135.24 | 128.34 | 124.28 | 3.83 | 2.66 | 2.46 | 1.98 | 17.46 | 8.71 | 41.08 | –
Cc1ccc(S(=O)(=O)NCCc2ccc(S(=O)(=O)NC(=S)Nc3ccccc3)cc2)cc1 | 151.25 | 157.14 | 173.51 | 152.6 | – | – | – | – | – | – | – | –
COc1ccc(S(=O)(=O)NCCc2ccc(S(=O)(=O)NC(=S)Nc3ccc(Cl)cc3)cc2)cc1 | 141.45 | 158.69 | 151.74 | 139.54 | 2.69 | 0.71 | 0.52 | 0.72 | 28.51 | 69.35 | 73.92 | –
O=S(=O)(NCCc1ccc(S(=O)(=O)NC(=S)Nc2ccccc2)cc1)c1ccc(F)cc1 | 148.8 | 165.7 | 165.3 | 146.4 | – | – | – | – | – | – | – | –
CC(C)c1cc(C(C)C)c(S(=O)(=O)NCCc2ccc(S(=O)(=O)NC(=S)Nc3ccccc3)cc2)c(C(C)C)c1 | 149.51 | 168.72 | 152.76 | 142.08 | – | – | – | – | – | – | – | –
CC1(C)C2CCC1(CS(=O)(=O)NCCc1ccc(S(=O)(=O)NC(=S)Nc3ccccc3)cc1)C(=O)C2 (stereo not given) | 151.58 | 160.61 | 149.03 | 149.35 | – | – | – | – | – | – | – | –
COc1cc(NC(=O)CO[C@H]2O[C@H](CO)[C@@H](O)[C@H](O)[C@H]2O)c(Cl)cc1C(=O)NCCc1ccc(S(=O)(=O)NC(=O)NC2CCCCC2)cc1 | – | – | – | – | – | – | – | – | – | – | – | Kd [24]: 2.08 nM
COc1cc(NC(C)=O)c(Cl)cc1C(=O)NCCc1ccc(S(=O)(=O)NC(=O)NC2CCCCC2)cc1 | – | – | – | – | – | – | – | – | – | – | – | Kd [24]: 0.38 nM
